Screens deposited in PubChem BioAssay by several laboratories.
PostGolgi yeast: growth inhibition of a yeast mutant, post-Golgi transport screen | AID 739 | inhibition, % at 10 µM | post-Golgi transport phenotypic cell assay | hit rate 0.9% among 98,000;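 note: yeast cells grown in 1536-well plates; yeast grown about 18 h at 30C before absorbance read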
tolC growth inh: growth inhibitors of E. coli BW25113 tolC mutant; OD615; growth inhibition, % at 10 µM (by protocol); hit rate 2.2% among 65,000; AID 573;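 active = growth inhibition at or above a cutoff equal to the mean over every tested compound plus 3 SD, cut at about 60% in these data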;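 note: growth measured after 20 h incubation at 37 °C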
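Test system: E. coli BW25113 ΔtolC::kan bacteria; incubation: 37 °C, 20 h exposure; medium: LB broth supplemented with 50 µg/mL kanamycin; read-out basis: percent growth inhibition; signal: A615 absorbance measurement; compound: 10 µM final, single dose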
PLAP activator: human PLAP activation | purified PLAP enzyme, luminescent substrate read-out; hits give high values | activation fold at 20 µM | hit rate 1.2% among 96,000 | AID 696; in the data active = activation fold above about 2
Target sequence (P05187 whole entry, looked up): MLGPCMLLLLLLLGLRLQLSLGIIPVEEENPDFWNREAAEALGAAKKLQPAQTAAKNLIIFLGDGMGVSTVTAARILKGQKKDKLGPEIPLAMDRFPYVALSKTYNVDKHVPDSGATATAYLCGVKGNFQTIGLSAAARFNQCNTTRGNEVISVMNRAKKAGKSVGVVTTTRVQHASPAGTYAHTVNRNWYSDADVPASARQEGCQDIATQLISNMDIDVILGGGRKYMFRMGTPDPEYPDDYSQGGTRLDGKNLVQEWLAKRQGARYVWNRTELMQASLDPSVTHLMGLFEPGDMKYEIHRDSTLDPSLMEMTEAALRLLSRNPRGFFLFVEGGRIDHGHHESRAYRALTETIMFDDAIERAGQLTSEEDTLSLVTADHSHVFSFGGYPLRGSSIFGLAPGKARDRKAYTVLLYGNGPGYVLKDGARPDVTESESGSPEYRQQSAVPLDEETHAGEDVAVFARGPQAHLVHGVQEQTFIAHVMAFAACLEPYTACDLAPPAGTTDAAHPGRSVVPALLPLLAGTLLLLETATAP
HePTP inh: human HePTP phosphatase inhibition; inhibition, % at 20 µM; AID 521; recombinant HePTP phosphatase activity, OD absorbance; P35236; hit rate 0.64% among 110,000; in the data active = inhibition above about 50%;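 note: plate controls were vehicle for no effect and reference inhibitor for full effect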
E coli WT exp: blocks growth of wild type E. coli BW25113. OD600 absorbance. growth inhibition, % at 100 µM. hit rate 0.15% among 98,000;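 active = growth inhibition above about 50% at one test dose, limit read from the data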;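 note: growth measured after 20 h incubation at 37 °C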
PostGolgi ctrl: yeast control strain growth, post-Golgi counter-screen; efflux-deficient yeast background strain, growth absorbance A615, 16 h; inhibition, % at 10 µM; hit rate 5% among 98,000
* = called active by the depositor. This is a sample that favours compounds with a hit; in the whole collection about 5.4% have one here. Cut-off read from the data, not from the text of the source, unless noted: active = inhibition above about 30%; inactive = the rest.

CCCC(=O)C1=C(O)C(C(=O)OC)C(C)(C)CC1=NC(C)CC (stereo unspecified) was read as HePTP inh -4.
Screening CCCCn1c(SCC(N)=O)nc2ccc(N3CCOCC3)cc2c1=O returned PostGolgi yeast -9, PLAP activator 1, E coli WT exp 2 and PostGolgi ctrl 35*.
Screening COc1cc2c(cc1OC)CN(C(=O)CCCN1C(=O)c3ccccc3C1=O)CC2 returned PostGolgi yeast 19, tolC growth inh 5, PLAP activator 1, HePTP inh -3, E coli WT exp -2 and PostGolgi ctrl 18.
Screening C=CCNc1nc2c(c(=O)n(C)c(=O)n2C)n1Cc1ccc(F)cc1 returned PostGolgi yeast 1, tolC growth inh 1, PLAP activator 1, HePTP inh -2, E coli WT exp -2 and PostGolgi ctrl 8.
`COCCCNC(=O)CCNS(=O)(=O)c1ccc(C)cc1` gave PostGolgi yeast 0, tolC growth inh -10, PLAP activator 1.1, HePTP inh 2, E coli WT exp -3 and PostGolgi ctrl -11.
For Cc1cccc2cc(C(c3nnnn3CC3CCCO3)N3CCc4ccccc4C3)c(=O)[nH]c12 (stereo unspecified) the results were PostGolgi yeast 1, tolC growth inh 69*, PLAP activator 1.4, HePTP inh 7, E coli WT exp 2 and PostGolgi ctrl 1.
Cc1cc(Cl)ccc1NC(=O)CSc1nnc(Cc2cccs2)n1Cc1ccco1 was read as PostGolgi yeast 0, tolC growth inh 75*, PLAP activator 1.1, HePTP inh 9, E coli WT exp -7 and PostGolgi ctrl 25.
For CCC(C)(C)C(=O)Nc1ccc(C(N)=O)cc1 the results were PostGolgi yeast 2, PLAP activator 0.8, E coli WT exp -2 and PostGolgi ctrl -1.
CN(/C=C/C=C1\CC/C(=C\C=C\N(C)c2ccccc2)C1=O)c1ccccc1 was read as HePTP inh 98*.
`CC12CC3(C)CC(C)(C1)CC(NC(=O)N1CCCC1)(C2)C3` gave PostGolgi yeast 12, PLAP activator 0.9, E coli WT exp 3 and PostGolgi ctrl 32*.
COc1cccc(N(C(=O)CNC(=O)c2ccco2)C(C(=O)NC2CCCCC2)c2ccncc2)c1 (stereo unspecified) was read as PostGolgi yeast 4, tolC growth inh -11, PLAP activator 1.6, HePTP inh 4, E coli WT exp 0 and PostGolgi ctrl 38*.
Fc1ccc(N2CCN(c3ccc4c(C(F)(F)F)cc(C(F)(F)F)nc4n3)CC2)cc1 was read as PostGolgi yeast 14, PLAP activator 1.2, E coli WT exp -12 and PostGolgi ctrl 75*.
`O=C(Nc1ccccc1)Nc1nnc(SCCOc2ccccc2)s1` gave HePTP inh 0.
Screening CCN1CCN(Cc2cccc(Oc3ccccc3)c2)CC1 returned PostGolgi yeast 2, PLAP activator 2.2*, E coli WT exp -1 and PostGolgi ctrl 19.
Screening O=C(CN1CCN(c2ccccn2)CC1)Nc1ccccc1 returned PostGolgi yeast -4, PLAP activator 1.3, E coli WT exp 1 and PostGolgi ctrl 3.
`C=CCSc1nnc(NC(=O)c2nc(SCC)ncc2Cl)s1` gave PostGolgi yeast 7, PLAP activator 1, E coli WT exp 4 and PostGolgi ctrl 33*.
FC(F)(F)c1cc(C(F)(F)F)c2ccc(N3CCN(c4ccc(Cl)cc4)CC3)nc2n1 was read as PostGolgi yeast 16, PLAP activator 0.9, E coli WT exp -16 and PostGolgi ctrl 21.
Screening O=C(/C=C/c1ccc2c(c1)OCO2)NCCSCc1cccc(Cl)c1 returned PostGolgi yeast -2, PLAP activator 0.9, HePTP inh 10, E coli WT exp -17 and PostGolgi ctrl 9.
O=C(CN1C(=O)c2ccccc2C1=O)Nc1nnc(C2CCCO2)s1 (stereo unspecified) was read as PostGolgi yeast -5, tolC growth inh -21, PLAP activator 1.3, HePTP inh 8, E coli WT exp 0 and PostGolgi ctrl -4.
`COc1ccc(N2C(=O)c3ccc(C(=O)Nc4cc(Cl)ccc4C(=O)O)cc3C2=O)cc1` gave HePTP inh 102*.
`CCc1ccc2nc(N3CCN(C)CC3)c(C#N)cc2c1` gave PostGolgi yeast 1, tolC growth inh -11, PLAP activator 1.5, HePTP inh 2, E coli WT exp 7 and PostGolgi ctrl 0.
O=C(Nc1nc(-c2ccccc2)cs1)NC1CCCCC1 was read as PostGolgi yeast -2, PLAP activator 0.9, E coli WT exp -1 and PostGolgi ctrl 50*.
Screening O=C(Nc1nc(-c2cc(Cl)sc2Cl)cs1)c1ccc(Br)s1 returned PostGolgi yeast -10, PLAP activator 0.6, E coli WT exp -10 and PostGolgi ctrl -8.
`COc1cc(OC)cc(-n2nnnc2SCC(=O)N2CCCc3ccccc32)c1` gave PostGolgi yeast -7, tolC growth inh 84*, PLAP activator 1.1, HePTP inh 9, E coli WT exp -10 and PostGolgi ctrl 8.
Screening COc1cccc(/C=C/C(=O)c2cccc([N+](=O)[O-])c2)c1OC returned HePTP inh -9.
For Cc1ccc(/C(N)=N/OC(=O)C23CC4CC(CC(C4)C2)C3)cc1 the results were PostGolgi yeast 7, PLAP activator 0.7, E coli WT exp -1 and PostGolgi ctrl 21.
`O=[N+]([O-])c1cccc(/C=N/n2c(COc3ccccc3)n[nH]c2=S)c1` gave PostGolgi yeast -4, PLAP activator 0.9, E coli WT exp 4 and PostGolgi ctrl 0.
For Cc1c(-c2cccc(Cl)c2)nc2ccccc2c1C(=O)O the results were HePTP inh 105*.
Screening CN1C(=O)C(c2c[nH]c3ccccc23)(c2c[nH]c3ccccc23)c2ccccc21 returned HePTP inh -1.
Screening O=C1N(c2ccccc2)C2CS(=O)(=O)CC2N1c1ccc(Cl)cc1 (stereo unspecified) returned HePTP inh 1.
Screening Cc1ccccc1-c1noc(C23CC4CC(CC(C4)C2)C3)n1 returned PostGolgi yeast 6, PLAP activator 0.8, E coli WT exp 2 and PostGolgi ctrl 10.
Screening Cn1c(N2CCOCC2)nc2c1c(=O)n(Cc1ccc(Cl)c(Cl)c1)c(=O)n2C returned PostGolgi yeast -10, tolC growth inh 5, PLAP activator 1.5, HePTP inh 6, E coli WT exp -3 and PostGolgi ctrl 40*.
`Cc1ccc(NC(=O)CCC(=O)NNC(=O)c2ccco2)c(C)c1` gave PostGolgi yeast 3, PLAP activator 1.5, E coli WT exp 4 and PostGolgi ctrl 20.
Screening Cc1ccc(S(=O)(=O)NCCN=C(CN2CCCC2)NS(=O)(=O)c2ccc(C)cc2)cc1 returned PostGolgi yeast -2, tolC growth inh 25, PLAP activator 1.6, HePTP inh 6, E coli WT exp -4 and PostGolgi ctrl 32*.
